Calls of active or inactive are those of the source. The rule behind the calls is not given here.

The target of series [1] is Glucagon receptor (Homo sapiens, UniProt P47871). The series can be described thus: Binding affinity to human cloned GluR expressed in BHK cells. Format: cell-based. An outline of the steps: (§1)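 Competitive binding on purified plasma membranes from BHK cells expressing the cloned human receptor (glucagon, GIP or GLP-1 receptor). The glucagon receptor protocol follows earlier published work, and the GIP and GLP-1 assays were done the same way.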
Chain of Glucagon receptor (Homo sapiens, UniProt P47871) (P47871 whole entry): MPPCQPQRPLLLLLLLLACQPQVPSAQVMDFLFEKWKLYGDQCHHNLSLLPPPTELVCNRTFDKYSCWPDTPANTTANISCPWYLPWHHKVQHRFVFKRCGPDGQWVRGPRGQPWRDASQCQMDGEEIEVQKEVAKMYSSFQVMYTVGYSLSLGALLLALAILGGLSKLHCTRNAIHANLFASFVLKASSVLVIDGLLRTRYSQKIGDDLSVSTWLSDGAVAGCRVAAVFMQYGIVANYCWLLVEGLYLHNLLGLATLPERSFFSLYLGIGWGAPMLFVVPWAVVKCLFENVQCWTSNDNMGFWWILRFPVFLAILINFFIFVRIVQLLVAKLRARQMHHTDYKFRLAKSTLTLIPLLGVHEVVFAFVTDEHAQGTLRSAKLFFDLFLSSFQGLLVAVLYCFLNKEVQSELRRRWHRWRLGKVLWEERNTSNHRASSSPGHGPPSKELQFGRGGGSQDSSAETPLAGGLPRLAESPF

Series [2] has as its target Glucagon receptor (Rattus norvegicus, UniProt P30082). Briefly: Binding affinity to GlucR in rat liver membrane. The class given is cell membranes. The method in brief: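 Competitive binding on isolated rat liver membrane preparations, run by the same protocol as the human glucagon receptor binding assay.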
The nature of series [3]: Oral bioavailability in Sprague-Dawley rat at 4 mg/kg. Format: ADME, organism-based. To be noted: in vivo. The method in brief:
(§2)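 Fasted male Sprague-Dawley rats (~200 g) were given 2 mg/kg iv or 4 mg/kg po. Vehicle: 5% ethanol, 20% propylene glycol, 10% hydroxypropyl-β-cyclodextrin in phosphate buffer pH 7.5-8.0. EDTA blood was taken by heart puncture under CO2 at 5-360 min (iv) or 15-360 min (po). Plasma was analysed by HTLC-MS/MS, with noncompartmental PK analysis.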

The subject of the next series is Mus musculus. The series can be described thus: Reduction of hyperglycemia in leptin-deficient obese type-2 diabetes ob/ob mouse model at 100 mg/kg, po after 6 hrs. Format: functional, organism-based. Set-up: dose 100 mg/kg. The method in brief: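 Male ob/ob mice (11-13 weeks), selected for highest blood glucose and randomized to matched groups. Dosed 0 or 100 mg/kg by oral gavage in the morning, with food withheld for 6 h. Blood glucose was measured ~1/2 h predose and at 2, 4, 6 and 24 h, expressed as change from baseline.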

The target of series [4] is T1, Gastric inhibitory polypeptide receptor (Homo sapiens, UniProt P48546).
T1 sequence (P48546 whole entry): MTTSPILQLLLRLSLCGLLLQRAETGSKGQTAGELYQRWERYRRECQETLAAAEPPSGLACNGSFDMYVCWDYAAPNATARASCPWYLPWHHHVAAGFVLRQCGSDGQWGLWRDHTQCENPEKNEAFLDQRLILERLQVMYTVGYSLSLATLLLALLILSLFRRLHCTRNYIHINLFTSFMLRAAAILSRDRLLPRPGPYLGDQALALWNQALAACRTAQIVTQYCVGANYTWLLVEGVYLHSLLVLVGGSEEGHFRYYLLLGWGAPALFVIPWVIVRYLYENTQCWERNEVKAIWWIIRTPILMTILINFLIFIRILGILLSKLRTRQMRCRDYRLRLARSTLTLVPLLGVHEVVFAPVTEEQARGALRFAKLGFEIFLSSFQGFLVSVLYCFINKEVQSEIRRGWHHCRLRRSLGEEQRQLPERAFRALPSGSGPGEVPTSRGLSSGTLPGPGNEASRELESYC
Briefly: Binding affinity to human cloned GIPR expressed in BHK cells. The class given is cell-based. The method in brief: as §1

The target of series [5] is Glucagon-like peptide 1 receptor (Homo sapiens, UniProt P43220). The series can be described thus: Binding affinity to human cloned GLP1R expressed in BHK cells. The class given is cell-based. The method in brief: as §1
Chain of Glucagon-like peptide 1 receptor (P43220 whole entry): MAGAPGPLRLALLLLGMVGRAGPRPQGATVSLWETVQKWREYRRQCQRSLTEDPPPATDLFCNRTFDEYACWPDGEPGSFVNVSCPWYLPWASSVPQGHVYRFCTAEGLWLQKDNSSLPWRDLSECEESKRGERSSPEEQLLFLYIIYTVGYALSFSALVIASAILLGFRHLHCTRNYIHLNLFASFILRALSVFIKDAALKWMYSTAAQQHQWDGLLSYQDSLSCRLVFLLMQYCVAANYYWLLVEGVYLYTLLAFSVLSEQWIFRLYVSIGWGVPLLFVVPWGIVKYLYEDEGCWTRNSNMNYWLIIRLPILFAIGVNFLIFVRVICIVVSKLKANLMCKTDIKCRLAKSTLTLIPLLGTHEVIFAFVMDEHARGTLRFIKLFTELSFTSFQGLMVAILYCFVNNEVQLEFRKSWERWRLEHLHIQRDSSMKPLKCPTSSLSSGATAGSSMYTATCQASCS
For series [6], the target named is T2, Gastric inhibitory polypeptide receptor (Rattus norvegicus, UniProt P43219).
T2 sequence (P43219 whole entry): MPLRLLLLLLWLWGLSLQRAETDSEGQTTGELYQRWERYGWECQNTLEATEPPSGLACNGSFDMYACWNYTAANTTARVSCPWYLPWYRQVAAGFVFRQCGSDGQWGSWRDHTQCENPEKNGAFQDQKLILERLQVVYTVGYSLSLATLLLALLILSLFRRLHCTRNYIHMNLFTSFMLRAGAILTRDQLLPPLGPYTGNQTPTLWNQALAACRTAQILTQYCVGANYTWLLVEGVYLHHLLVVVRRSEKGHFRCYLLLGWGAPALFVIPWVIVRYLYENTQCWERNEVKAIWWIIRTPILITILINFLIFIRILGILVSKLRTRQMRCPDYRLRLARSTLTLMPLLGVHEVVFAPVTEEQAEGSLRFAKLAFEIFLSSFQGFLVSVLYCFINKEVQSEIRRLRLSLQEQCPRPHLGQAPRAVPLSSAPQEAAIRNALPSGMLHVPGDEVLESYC
Briefly: Binding affinity to GIPR in rat liver membrane. Format: cell membranes.

The nature of series [7]: Half life in Sprague-Dawley rat at 2 mg/kg, iv. Format: ADME, organism-based. Set-up: dose 2 mg/kg, route intravenous. The following applies: in vivo. An outline of the steps:
as §2

Series [8] has as its system Hepatocyte. The series can be described thus: Increase in lactate production in rat hepatocytes. Format: functional, cell-based.
In a further series the test system is BHK. The series can be described thus: Selectivity ratio of IC50 for human cloned GluR to IC50 for human cloned GLP1R expressed in BHK cells. Format: cell-based.
The test system of another series is Rattus norvegicus. Briefly: Inhibition of glucagon-stimulated increase in blood glucose levels in iv dosed Sprague-Dawley rat administered 5 mins before glucagon challenge. Format: functional. An outline of the steps:
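Nonfasted male Sprague-Dawley rats (200 g) were anaesthetized with sc fentanyl/fluanisone plus midazolam. Compound was given via jugular catheter at 0, 3 or 10 mg/kg, followed 5 min later by iv glucagon 3 µg/kg. Tail-tip blood glucose was sampled at 25 and 5 min before compound and 10 min after glucagon. Response = 10-min value minus mean basal.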

In series [9] the test system is Hepatocyte. Briefly: Inhibition of adrenaline-stimulated glycogenolysis in rat hepatocytes up to 25 uM. Format: functional, cell-based. An outline of the steps:
(§3)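 Glycogen-loaded cultured primary rat hepatocytes, either unstimulated (basal) or adrenaline-stimulated, in medium with 0.1% HSA. Compounds were tested at concentrations up to 25 µM, and glycogenolysis was read as glucose release.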

For series [10], the system named is Hepatocyte. The series can be described thus: Inhibition of glucagon-stimulated glycogenolysis in rat hepatocytes. Format: functional, cell-based. The method in brief: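 Isolated, cultured primary rat hepatocytes were loaded with glycogen and stimulated with 0.5 nM glucagon plus increasing compound concentrations in medium containing 0.1% HSA. Glucose released into the medium was measured after 60 min, and IC50 was derived.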

The test system of series [11] is Hepatocyte. The series can be described thus: Inhibition of basal glycogenolysis in rat hepatocytes up to 25 uM. Format: functional, cell-based. The method in brief: as §3

Chain of Glucagon receptor (Rattus norvegicus, UniProt P30082) (P30082 whole entry): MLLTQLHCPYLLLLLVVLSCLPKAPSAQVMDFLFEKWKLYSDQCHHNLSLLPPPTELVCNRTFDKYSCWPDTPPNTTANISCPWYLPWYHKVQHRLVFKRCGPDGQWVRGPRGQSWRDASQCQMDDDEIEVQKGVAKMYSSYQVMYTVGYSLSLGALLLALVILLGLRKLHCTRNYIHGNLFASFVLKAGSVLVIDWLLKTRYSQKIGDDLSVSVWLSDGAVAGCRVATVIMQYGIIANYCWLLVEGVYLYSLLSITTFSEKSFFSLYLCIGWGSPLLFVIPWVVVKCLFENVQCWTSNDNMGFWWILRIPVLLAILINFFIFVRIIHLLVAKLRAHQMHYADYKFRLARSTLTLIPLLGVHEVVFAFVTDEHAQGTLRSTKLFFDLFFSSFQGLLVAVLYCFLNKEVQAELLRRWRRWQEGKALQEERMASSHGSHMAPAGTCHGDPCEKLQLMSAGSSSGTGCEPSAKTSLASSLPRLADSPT

Consider `O=C(NC[C@@H](O)C(=O)O)c1ccc(CN(C(=O)Nc2cc(Cl)cc(Cl)c2)c2ccc(C3=CCCCC3)cc2)cc1`, for which the IC50 (commonly the concentration needed to halve the response being measured) on Glucagon receptor [1] came out at 3.9 nM; at Glucagon receptor [2], 43 nM; in [4] it was 359 nM; in series [5], 17000 nM; in series [6], 501 nM; with Hepatocyte [10], 200 nM. The bioavailability (commonly dose-corrected exposure relative to a reference, in per cent) in series [3] came to 32%. For the same compound, the result in the series on Mus musculus and with Hepatocyte [8] was Active. Also, the half-life (commonly the time in which the quantity being followed falls by half) in [7] came to 53 min. Also, in the series on BHK, the Ratio IC50 was 4300. Moreover, the Activity result in the series with Rattus norvegicus was “Dose-dependent effect”. Besides, the minimal effective dose in the series on Rattus norvegicus (read-out: MED) came to 3 mg/kg. For the same compound, the result in the series with Hepatocyte [9] and in the series with Hepatocyte [11] was inactive.

The record behind these values is ChEMBL document CHEMBL1140036, “Novel glucagon receptor antagonists with improved selectivity over the glucose-dependent insulinotropic polypeptide receptor” (J Med Chem, 2008).
